Screening results from PubChem BioAssay.
Sampled rows, rich in hits. Any-hit rate of the full collection: about 1.5%.
CXCR6 block = CXCR6 receptor inhibitors, primary screen, cell-based, beta-arrestin, luminescence, CHO-K1 PathHunter, 1536-well. 0.36% of 360,000 active. C-X-C chemokine receptor type 6 (Homo sapiens), O00574. inhibition, % at 20 µM; in the data active = inhibition above about 34%, passing the limit was not always enough;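 also: antagonist mode with CXCL16 agonist at 10 nM final; 0% = 10 nM CXCL16 with DMSO and 100% = unstimulated wells without agonist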
Target sequence (O00574 whole entry, looked up): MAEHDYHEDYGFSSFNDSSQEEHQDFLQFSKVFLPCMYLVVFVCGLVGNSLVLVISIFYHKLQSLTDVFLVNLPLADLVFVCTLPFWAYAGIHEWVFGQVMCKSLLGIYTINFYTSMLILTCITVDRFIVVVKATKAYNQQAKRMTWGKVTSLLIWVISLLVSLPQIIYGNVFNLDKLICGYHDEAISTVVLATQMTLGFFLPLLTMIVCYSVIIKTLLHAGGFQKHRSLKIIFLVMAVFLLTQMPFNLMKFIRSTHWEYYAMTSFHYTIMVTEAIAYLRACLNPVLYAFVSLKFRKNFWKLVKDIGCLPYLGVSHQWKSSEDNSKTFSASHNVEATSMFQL
EBI2 block = EBI2 receptor antagonists, beta-arrestin recruitment, primary screen, cell-based, luminescence, 7a,25-OHC stimulation, uHTS; inhibition, % at 5 µM; 0.81% of 360,000 active; G-protein coupled receptor 183 (Homo sapiens), P32249; AID 651636, 2012; 7a,25-OHC stimulated; in the data active = inhibition above about 38%;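 also: enzyme fragment complementation signal reports receptor beta-arrestin coupling in cells; 0% = agonist plus DMSO wells and 100% = wells without agonist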
APJ ag = agonists of human apelin receptor APJ, primary screen, CHO-K1 cells, PathHunter beta-arrestin, luminescence | activation, % at 20 µM | 0.11% of 330,000 active | 0% DMSO wells, 100% apelin | P35414;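 active = activation more than six SD over the plate average, tested at 20 µM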;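 also: 0% = DMSO alone and 100% = apelin-13 at 10 nM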
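Assay system: engineered CHO-K1 APJ arrestin reporter cells; Amount: 1000 CHO-K1 reporter cells seeded per well; Dosing: one dose, 20 µM compound, 1% DMSO; Times: compound stimulation 90 min at 25 °C, detection 60 min; Measured by: luminescent beta-gal fragment complementation, chemiluminescent substrate; Read-out: APJ–arrestin association signal; Controls: DMSO vs Apelin-13 10 nM.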
APJ antagonist = antagonists of human apelin receptor APJ, primary screen, CHO-K1 cells, beta-arrestin complementation, luminescence; P35414; inhibition, % at 20 µM; 0.32% of 330,000 active; AID 2521, 2010;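 active = inhibition above about 40% at 20 µM, limit read from the data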;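 also: cells challenged with 10 nM apelin-13 agonist together with compound; plate controls were apelin-13 plus DMSO wells for no effect and DMSO wells lacking apelin-13 for full effect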
CCR6 antag = CCR6 receptor antagonists, primary screen, cell-based, CHO-K1, luminescence, beta-arrestin, uHTS; inhibition, % at 20 µM; 0.49% of 340,000 active; AID 493098, 2011; CHO-K1 CCR6 PathHunter beta-arrestin, CCL20-stimulated;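 active = compounds whose inhibition of the agonist-driven luminescence signal at 20 µM reaches about 50%, limit read from the data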;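 also: cells stimulated with CCL20 at 14 nM final; plate controls were DMSO with CCL20 for no effect and DMSO without agonist for full effect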
APJ antag conf = APJ antagonists blocking beta-arrestin recruitment, confirmation, cell-based, luminescence, single concentration, uHTS hits; shares compounds with APJ antagonist; antagonist mode; inhibition, % at 20 µM; 66% of 950 active; AID 2766, 2010; in the data active = inhibition above about 50%
The depositor's hits bear a star; · = not tested or not shown.

SMILES	CXCR6 block	EBI2 block	APJ ag	APJ antagonist	CCR6 antag	APJ antag conf
O=C(NC(=S)NCc1ccccc1)c1ccccc1F	6	2	0	3	14	·
COc1cccc(/C=C/c2ccc3cccc(O)c3n2)c1OC	37	23	-8	54*	50*	79*
CC(C)(C)OC(=O)N[C@@H](Cc1ccccc1)c1nnc(S(=O)(=O)Cc2ccccc2)o1	·	·	-8	39	·	·
CN(C)c1ccc(N=Nc2nc3ccccc3n2C)cc1	54*	28	-10	48*	75*	108*
CCOC(=O)C1=C(N)N(c2ccccc2Oc2ccccc2)C(=O)C1	30	-4	0	9	12	·
O=C(Nc1cccc([N+](=O)[O-])c1)c1cc2ccccc2cc1O	3	-3	7	-16	26	·
O=C1c2ccccc2-c2nnc(-c3ccccc3)cc21	29	70*	-13	53*	56*	143*
CCOC(=O)C1=C2NC(=O)c3ccccc3N2C(=O)C1	16	10	-2	53*	69*	134*
O=C1N=c2ccccc2=C1c1sc(NS(=O)(=O)c2ccccc2)nc1O	10	3	-8	22	14	·
O=C1C=C(N2CCOCC2)CO1	7	-3	-4	42*	7	-5
CCCCCOC(=O)c1c(N)n(CCOC)c2nc3ccccc3nc12	8	11	-11	43*	9	-3
Cc1ccc(S(=O)(=O)CCC(=O)Nc2ccccc2Br)cc1	-2	4	-4	-13	8	·
Cc1cccc(C(=O)Nc2ccc(C(=O)/C=C/c3ccncc3)cc2)c1	59*	41	2	41*	41	77*
Cc1ccc(/C=N/NC(=O)CSc2nnc(-c3ccc(Cl)cc3)n2-c2ccccc2)o1	-16	-52	17	-215	-68	·
CCOC(=O)c1c(C2COc3ccccc3O2)csc1NC(=O)c1ccco1 (configuration not stated)	8	23	-9	43*	10	77*
COc1cc([N+](=O)[O-])cc(/C=N/NC(=O)C(O)(c2ccccc2)c2ccccc2)c1O	29	10	-7	47*	37	29
COc1ccc2cc(C(=O)C3CCCN(C(=O)/C=C/c4ccccn4)C3)ccc2c1 (configuration not stated)	3	-5	1	1	20	·
CCOC(=O)c1c(NC(=O)COC(=O)c2cccc([N+](=O)[O-])c2)sc(C(=O)N(C)C)c1C	5	-10	·	·	·	·
Cc1ccc(N2C(=O)C(Cc3ccc(O)cc3)NC2=S)cc1C (configuration not stated)	8	1	1	67*	-44	42
COc1ccc(C(=O)/C=C/C(=O)N(CC(=O)NC2CCCCC2)CC2CCCO2)c(O)c1 (configuration not stated)	68*	6	-4	56*	87*	110*
CCN1/C(=C/c2ccc3ccccc3[n+]2CC)C=Cc2ccccc21	55*	4	-2	54*	61*	94*
COc1ccc(NC(=O)COC(=O)CN2C(=O)C3CCCCC3C2=O)cc1 (configuration not stated)	-2	-3	·	·	·	·
COc1ccc(-n2c(-c3ccc(Cl)cc3)c[nH]c2=S)cc1	10	3	0	-13	3	·
COc1ccc(S(=O)(=O)NNc2nc(C)cc(C)n2)cc1[N+](=O)[O-]	22	12	-29	62*	32	114*
CC(=O)N/N=C(/c1ccccc1)C(O)c1ccccc1 (configuration not stated)	5	-4	0	43*	3	-10
COc1ccc(Cl)cc1NC(=O)CSc1nnc(Cc2ccc(C)cc2)c(=O)[nH]1	7	8	4	10	3	·
CC(OC(=O)c1nc(Cl)ccc1Cl)C(=O)NCc1ccccc1 (configuration not stated)	6	5	·	·	·	·
